PMC7862734 (Investigative Ophthalmology & Visual Science, 2021)
Each block holds one molecule with its values, some of them ahead of it. *: point of attachment. Biotin = O=C1N[C@H]2[C@H](CS[C@H]2CCCCC(=O)*)N1

Legend:
[1] = biological target: VEGFR2 (Homo sapiens, UniProt P35968); test: Pull-down assay from HUVEC lysate, Western blotting; assay type: binding; conditions: biotin-peptide on streptavidin beads
Procedure, shortened: (§1)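 HUVEC at passage 3–6 grown in EGM2 and lysed. Lysate incubated with biotinylated test or control peptide captured on streptavidin beads. After washing, bound proteins and lysate input were immunoblotted with antibodies to VEGFR2 and Centaurin A.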

[2] = biological target: T1, Centaurin alpha (CentA) (Homo sapiens, UniProt O75689); test: as above; assay type: binding; conditions: biotin-peptide on streptavidin beads
T1 sequence (O75689 1-374): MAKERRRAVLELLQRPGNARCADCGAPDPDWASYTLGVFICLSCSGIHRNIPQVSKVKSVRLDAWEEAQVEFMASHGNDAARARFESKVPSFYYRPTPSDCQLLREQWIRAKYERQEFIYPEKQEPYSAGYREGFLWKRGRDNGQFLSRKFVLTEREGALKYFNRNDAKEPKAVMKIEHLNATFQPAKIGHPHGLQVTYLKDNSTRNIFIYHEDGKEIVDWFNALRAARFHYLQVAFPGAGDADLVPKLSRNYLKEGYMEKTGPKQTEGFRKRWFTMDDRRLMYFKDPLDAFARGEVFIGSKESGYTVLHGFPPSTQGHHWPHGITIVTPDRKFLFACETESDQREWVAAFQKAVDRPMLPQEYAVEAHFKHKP
Procedure, shortened: as §1

[3] = biological target: cytosolic kinase domain of EGFR (Homo sapiens, UniProt P00533); test: SPR; assay type: binding; conditions: protein up to 200 nM, HBS-EP, 25°C
[4] = biological target: cytosolic kinase domain of PDGFRβ (Homo sapiens, UniProt P09619); test: SPR; assay type: binding; conditions: protein up to 200 nM, HBS-EP, 25°C
Sequence of cytosolic kinase domain of PDGFRβ (P09619 554-1106 limits assumed): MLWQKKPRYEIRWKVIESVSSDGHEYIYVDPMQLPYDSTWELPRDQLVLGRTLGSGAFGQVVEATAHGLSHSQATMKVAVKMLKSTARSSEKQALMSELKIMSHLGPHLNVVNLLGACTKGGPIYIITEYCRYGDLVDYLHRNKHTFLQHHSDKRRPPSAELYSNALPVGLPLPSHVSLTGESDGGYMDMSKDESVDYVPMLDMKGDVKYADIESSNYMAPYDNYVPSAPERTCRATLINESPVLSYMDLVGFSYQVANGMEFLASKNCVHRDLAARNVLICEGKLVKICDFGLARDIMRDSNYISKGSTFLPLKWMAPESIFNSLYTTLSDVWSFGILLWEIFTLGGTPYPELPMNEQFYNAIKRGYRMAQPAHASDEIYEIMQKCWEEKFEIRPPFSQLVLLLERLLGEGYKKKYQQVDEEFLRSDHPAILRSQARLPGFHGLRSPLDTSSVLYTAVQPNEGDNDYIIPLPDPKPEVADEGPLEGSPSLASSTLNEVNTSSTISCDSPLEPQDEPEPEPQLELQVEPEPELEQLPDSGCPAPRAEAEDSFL

[5] = Biodistribution after eye drop, cryosection stained with Alexa 488-streptavidin; assay type: in vivo, mouse; conditions: eye drop 5 µg/eye, C57BL/6, time points 10 minutes, 30 minutes, 1 hour, 2 hours, streptavidin staining
[6] = test system: laser-induced CNV in C57BL/6 mice; test: Laser-induced choroidal neovascularization; assay type: in vivo, mouse
Procedure, shortened: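 C57BL/6 mice (7 weeks). Four 532 nm laser burns per mouse (200–355 mW, 50 µm, 70 msec). Test compound given as a daily eye drop (2 or 5 µg/eye in 5 µL PBS, days 1–14 or days 7–14) or as an intravitreal injection after laser (0.5–10 µg in 2 µL PBS), against control peptide or PBS. Day-14 OCT cross-section and ILB4-stained choroidal flat-mount area, averaged per mouse.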

[7] = biological target: cytosolic kinase domain of PDGFRα (Homo sapiens, UniProt P16234); test: SPR; assay type: binding; conditions: protein up to 200 nM, HBS-EP, 25°C
Sequence of cytosolic kinase domain of PDGFRα (P16234 550-1089 limits assumed): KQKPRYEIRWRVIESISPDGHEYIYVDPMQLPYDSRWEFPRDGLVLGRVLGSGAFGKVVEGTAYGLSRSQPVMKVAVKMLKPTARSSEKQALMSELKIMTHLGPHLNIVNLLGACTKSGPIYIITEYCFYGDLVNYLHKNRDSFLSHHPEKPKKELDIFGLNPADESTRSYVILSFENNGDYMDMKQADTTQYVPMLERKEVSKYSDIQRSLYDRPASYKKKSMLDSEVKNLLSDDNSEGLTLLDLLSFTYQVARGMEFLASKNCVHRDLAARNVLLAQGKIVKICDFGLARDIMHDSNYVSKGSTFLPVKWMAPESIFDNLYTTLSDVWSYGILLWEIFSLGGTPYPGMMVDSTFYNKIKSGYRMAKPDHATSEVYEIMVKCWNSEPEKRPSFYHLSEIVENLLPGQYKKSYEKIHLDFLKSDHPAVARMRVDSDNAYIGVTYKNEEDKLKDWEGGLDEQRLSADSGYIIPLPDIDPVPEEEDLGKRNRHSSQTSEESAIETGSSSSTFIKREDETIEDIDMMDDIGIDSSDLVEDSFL

[8] = intravitreal, human eyes; cited from earlier work
[9] = biological target: Kinesin-derived angiogenesis inhibitor (KAI), biotinylated (human) (UniProt Q9NQT8); test: SPR
[10] = biological target: recombinant cytosolic domain (789-1356 aa) of VEGFR2 (UniProt P35968 789-1356); test: SPR
Sequence of recombinant cytosolic domain (789-1356 aa) of VEGFR2 (P35968 789-1356): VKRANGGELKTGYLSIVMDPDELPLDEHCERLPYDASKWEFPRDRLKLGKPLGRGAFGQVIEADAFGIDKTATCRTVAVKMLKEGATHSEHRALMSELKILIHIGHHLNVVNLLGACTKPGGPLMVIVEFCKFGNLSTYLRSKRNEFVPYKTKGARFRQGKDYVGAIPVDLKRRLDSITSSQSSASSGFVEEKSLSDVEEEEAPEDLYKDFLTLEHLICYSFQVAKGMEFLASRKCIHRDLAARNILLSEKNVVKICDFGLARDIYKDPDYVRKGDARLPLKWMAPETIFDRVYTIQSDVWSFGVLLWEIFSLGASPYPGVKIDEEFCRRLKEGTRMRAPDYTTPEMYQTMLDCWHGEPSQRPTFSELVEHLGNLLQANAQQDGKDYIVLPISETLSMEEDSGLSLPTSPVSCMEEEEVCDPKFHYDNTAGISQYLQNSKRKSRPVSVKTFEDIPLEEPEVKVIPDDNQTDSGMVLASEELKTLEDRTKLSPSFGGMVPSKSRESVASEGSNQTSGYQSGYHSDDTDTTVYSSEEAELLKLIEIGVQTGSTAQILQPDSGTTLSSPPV

Sequence of VEGFR2 (P35968 20-1356): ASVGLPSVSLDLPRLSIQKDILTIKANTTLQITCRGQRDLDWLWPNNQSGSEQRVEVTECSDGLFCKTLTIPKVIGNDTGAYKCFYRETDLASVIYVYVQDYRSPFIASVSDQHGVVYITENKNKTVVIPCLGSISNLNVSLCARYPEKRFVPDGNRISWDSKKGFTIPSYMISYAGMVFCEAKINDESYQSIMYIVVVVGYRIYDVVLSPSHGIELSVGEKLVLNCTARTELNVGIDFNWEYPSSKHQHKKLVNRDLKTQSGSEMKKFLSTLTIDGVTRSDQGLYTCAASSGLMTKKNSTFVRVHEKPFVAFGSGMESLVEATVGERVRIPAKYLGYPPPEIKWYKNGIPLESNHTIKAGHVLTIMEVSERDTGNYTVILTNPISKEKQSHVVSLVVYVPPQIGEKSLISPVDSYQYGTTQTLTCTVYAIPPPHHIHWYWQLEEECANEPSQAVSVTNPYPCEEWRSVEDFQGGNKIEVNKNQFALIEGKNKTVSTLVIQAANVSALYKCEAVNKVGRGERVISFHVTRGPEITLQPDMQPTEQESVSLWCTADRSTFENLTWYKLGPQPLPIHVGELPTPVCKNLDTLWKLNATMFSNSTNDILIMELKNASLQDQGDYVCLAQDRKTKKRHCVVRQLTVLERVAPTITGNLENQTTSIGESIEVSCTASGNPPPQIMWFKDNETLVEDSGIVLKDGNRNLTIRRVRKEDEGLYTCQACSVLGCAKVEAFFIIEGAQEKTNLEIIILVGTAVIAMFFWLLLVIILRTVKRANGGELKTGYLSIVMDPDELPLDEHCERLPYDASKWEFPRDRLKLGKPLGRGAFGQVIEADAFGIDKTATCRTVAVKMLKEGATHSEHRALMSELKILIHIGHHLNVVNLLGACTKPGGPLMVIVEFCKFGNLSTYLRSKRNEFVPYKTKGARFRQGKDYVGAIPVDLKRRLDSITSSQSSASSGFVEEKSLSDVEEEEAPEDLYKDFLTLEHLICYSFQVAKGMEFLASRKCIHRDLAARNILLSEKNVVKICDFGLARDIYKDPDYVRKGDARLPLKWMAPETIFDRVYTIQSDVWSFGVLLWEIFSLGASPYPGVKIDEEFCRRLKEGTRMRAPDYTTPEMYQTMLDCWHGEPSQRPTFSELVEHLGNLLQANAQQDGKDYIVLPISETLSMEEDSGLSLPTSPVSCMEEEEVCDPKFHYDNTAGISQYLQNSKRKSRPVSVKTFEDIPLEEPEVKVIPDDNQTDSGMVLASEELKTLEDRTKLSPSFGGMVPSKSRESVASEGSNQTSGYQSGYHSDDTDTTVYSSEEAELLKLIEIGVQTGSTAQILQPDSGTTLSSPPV

Molecule: bevacizumab
Aqueous half-life [8]: 236 h

Molecule: ranibizumab
Aqueous half-life [8]: 173 h

B1: Kinesin-derived angiogenesis inhibitor (KAI), biotinylated (peptide, UniProt Q9NQT8 1238-1260, looked up)
peptide: Biotin-SRGTPVDERLFLIVRVTVQLSHP-NH2
SMILES: CC[C@H](C)[C@H](NC(=O)[C@H](CC(C)C)NC(=O)[C@H](Cc1ccccc1)NC(=O)[C@H](CC(C)C)NC(=O)[C@H](CCCNC(=N)N)NC(=O)[C@H](CCC(=O)O)NC(=O)[C@H](CC(=O)O)NC(=O)[C@@H](NC(=O)[C@@H]1CCCN1C(=O)[C@@H](NC(=O)CNC(=O)[C@H](CCCNC(=N)N)NC(=O)[C@H](CO)NC(=O)CCCC[C@@H]1SC[C@@H]2NC(=O)N[C@@H]21)[C@@H](C)O)C(C)C)C(=O)N[C@H](C(=O)N[C@@H](CCCNC(=N)N)C(=O)N[C@H](C(=O)N[C@H](C(=O)N[C@H](C(=O)N[C@@H](CCC(N)=O)C(=O)N[C@@H](CC(C)C)C(=O)N[C@@H](CO)C(=O)N[C@@H](Cc1c[nH]cn1)C(=O)N1CCC[C@H]1C(N)=O)C(C)C)[C@@H](C)O)C(C)C)C(C)C
Kd [10]: 6.8 ± 0.6 nM

Now from value to molecule, other results behind:

Interaction with VEGFR2 in pull-down [1]: interacts | Interaction with CentA in pull-down [2]: does not bind | Binding of EGFR to immobilized peptide (in words) [3]: did not bind | Binding of PDGFRβ to immobilized peptide (in words) [4]: very weak binding | Binding of PDGFRα to immobilized peptide (in words) [7]: did not bind
Molecule: KAI: 23 aa peptide, aa 1238-1260 of human KIF13B, minimum binding site to VEGFR2; biotinylated N-terminus, amidated C-terminus (Biotin-SRGTPVDERLFLIVRVTVQLSHP-NH2; SMILES CC[C@H](C)[C@H](NC(=O)[C@H](CC(C)C)NC(=O)[C@H](Cc1ccccc1)NC(=O)[C@H](CC(C)C)NC(=O)[C@H](CCCNC(=N)N)NC(=O)[C@H](CCC(=O)O)NC(=O)[C@H](CC(=O)O)NC(=O)[C@@H](NC(=O)[C@@H]1CCCN1C(=O)[C@@H](NC(=O)CNC(=O)[C@H](CCCNC(=N)N)NC(=O)[C@H](CO)NC(=O)CCCC[C@@H]1SC[C@@H]2NC(=O)N[C@@H]21)[C@@H](C)O)C(C)C)C(=O)N[C@H](C(=O)N[C@@H](CCCNC(=N)N)C(=O)N[C@H](C(=O)N[C@H](C(=O)N[C@H](C(=O)N[C@@H](CCC(N)=O)C(=O)N[C@@H](CC(C)C)C(=O)N[C@@H](CO)C(=O)N[C@@H](Cc1c[nH]cn1)C(=O)N1CCC[C@H]1C(N)=O)C(C)C)[C@@H](C)O)C(C)C)C(C)C)
Time at which peptide was detected in the retina and choroid [5]: 30 min | Regression of developed CNV ([6]; eye drop 5 µg/eye daily from day 7 to day 14): effective to regress neovascularization | Area of CNV measured by OCT (cross-section) vs ctrl ([6]; eye drop 2∼5 µg/eye daily day 1 to day 14, 200 mW laser, day 14): significantly reduced | Effect on CNV vs PBS (OCT and ILB4 staining) ([6]; intravitreal injection 2 µg in 2 µL PBS after laser burn, 355 mW, C57BL/6, P = 0.045 (OCT), P = 0.034 (ILB4), one-way ANOVA): significantly inhibited

Kd [9]: > 200 nM
Molecule: recombinant cytosolic domain of PDGFRB (domain or fragment)
